p97 ATPase inh: blocks human p97 ATPase activity; P55072; recombinant p97 ATPase, Kinase-Glo ATP luminescence, 3 h; inhibition, % at 8 µM; 0.42% of 220,000 active; AID 1481; in the data active = inhibition above about 15%
PERK inh: human PERK inhibition, primary cell-based screen | Q9NZJ5 | CHO PERK-DD fusion, SEAP luminescence translation reporter | inhibition, % at 5.6 µM | 0.17% of 220,000 active | AID 1416;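 active = inhibition above the mean inhibition of all tested compounds plus 3 SD, set separately per screening campaign, cut at about 2.9% in these data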;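 note: PERK kinase domain activated by AP20187 dimerizer at 100 nM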
14-3-3 Bad PPI: disrupts binding of bovine 14-3-3 zeta to phospho-Bad peptide; P63103; TR-FRET 14-3-3zeta/Dy647-pBad peptide displacement, 1 h; inhibition, % at 21.7 µM; 0.71% of 220,000 active; AID 781;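 active = inhibition above about 70%, limit read from the data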
Target sequence (P63103 whole entry, looked up): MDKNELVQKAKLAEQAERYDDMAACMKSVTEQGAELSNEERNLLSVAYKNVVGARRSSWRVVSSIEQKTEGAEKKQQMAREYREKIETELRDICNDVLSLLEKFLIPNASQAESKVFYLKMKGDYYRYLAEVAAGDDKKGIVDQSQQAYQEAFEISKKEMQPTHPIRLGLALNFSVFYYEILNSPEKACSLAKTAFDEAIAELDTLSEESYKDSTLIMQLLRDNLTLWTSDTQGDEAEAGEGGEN
Biofilm kill mix: mixture kills Candida albicans biofilm cells | C. albicans biofilm persisters + clotrimazole, fluorescence viability; primary screen in compound mixtures of four per well | inhibition, % at 7.6 µM | 0.02% of 120,000 active;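 active = inhibition above 30.3% in the primary screen of four-compound pools, then above 30% when the compound was retested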;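 note: compounds exposed to preformed 24 h biofilms for 48 h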
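Test system: C. albicans biofilms. Buffer or medium: RPMI/MOPS medium, pH 7.0. Timing: 48 h compound exposure at 37 °C. Technique: Alamar Blue fluorescence. Evaluation: percent inhibition of biofilm viability.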
eIF4E-4G inh: inhibitors of eIF4E and eIF4G interaction in translation initiation; P63073+Q04637; TR-FRET eIF4E-eIF4GI(517-606) binding, 2 h; inhibition, % at 21.7 µM; 0.37% of 220,000 active;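 active = inhibition above about 30%, limit read from the data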
Hck Nef HTS: blocks Nef-activated human Hck kinase | P08631 | Recombinant Hck-YEEI plus Nef, Z-Lyte FRET kinase assay | 0.68% of 220,000 active | inhibition, % at 20 µM;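 active = Hck-Nef kinase inhibition above about 50%, limit read from the data; inactive = inhibition below that limit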
Numbers stand for hits; 0 = inactive; - = no result given; + = active, no number; [ ] = dose if it differs, or a comment. Sampled rows, rich in hits. Any-hit rate of the full collection: about 2.2%.

SMILES	p97 ATPase inh	PERK inh	14-3-3 Bad PPI	Biofilm kill mix	eIF4E-4G inh	Hck Nef HTS
Cc1ccc(NC(=O)CN(C)C(=O)/C=C/c2cccs2)cc1	0	0	0	0	0	0
Cc1ccc(N(C(=O)c2snc(C(N)=O)c2N)C(C(=O)NCCC(C)C)c2ccco2)cc1 (stereo not drawn)	0	0	0	0	0	75
COCc1cc(=O)n2c([nH]c3ccccc32)c1C#N	0	0	0	-	0	66.8
Cc1ccc(C2C(C#N)=C(N)SC(N)=C2C#N)o1	15.3	0	0	-	0	0
Cc1nc(-c2cccnc2)sc1C(=O)N/N=C/c1ccccc1Cl	0	0	87	0	0	0
CC(=O)Nc1cc(C)nn1-c1nc2ccccc2s1	0	0	0	0	0	0
CCOC(=O)CSc1ccc2nnc(CCNS(=O)(=O)c3ccccc3)n2n1	0	0	83	0	0	0
COc1ccc(Cl)cc1NC(=O)COC(C)=O	0	0	0	0	0	0
COc1ccc(NC(=O)c2ccc(-c3ccc([N+](=O)[O-])cc3)o2)cc1OC	0	0	0	0	0	0
O=C(CNS(=O)(=O)c1ccc(Br)cc1)N1CCOCC1	0	0	0	-	0	0
CN1C(=S)N(c2cccnc2)C(=O)/C1=C\c1ccc(C(C)(C)C)cc1	0	0	0	0	0	0
COC(=O)Cn1c(=NC(=O)c2nc3ccccc3s2)sc2cc(S(C)(=O)=O)ccc21	0	0	0	0	0	0
COc1ccccc1N=c1oc2cc(O)ccc2cc1C(N)=O	0	0	0	-	0	140
Clc1cnc(N/N=C/c2cccs2)c(Cl)c1	0	0	0	-	0	0
COc1ccc(C2=NN(C(=O)CSc3nc4ncc(Cl)cc4[nH]3)C(c3ccco3)C2)cc1 (stereo not drawn)	0	0	0	0	0	0
CCc1ccc2[nH]c3nc(SCc4nnc(-c5ccccc5)o4)nnc3c2c1	0	0	0	0	0	0
Cc1cc2nc3c(=O)[nH]c(=O)[nH]c3nc2c([N+](=O)[O-])c1N	0	0	73	0	50	0
COc1ccc(/C=C/C(=O)N[C@@H](C)C(=O)O)cc1	0	3.4	0	0	0	0
O=C(Nc1ccon1)c1cccc(S(=O)(=O)N2CCCCC2)c1	0	0	0	0	0	0
Cc1ccc(-n2c(-c3ccc(Cl)cc3)c[n+]3c2CCC3)cc1	0	0	0	0	94.2	0
Cc1[nH]n(-c2ccccc2)c(=S)c1C=Nc1cccc([N+](=O)[O-])c1	0	0	0	-	55	0
Cc1ccc(CSc2nnc(SCC(=O)N/N=C/c3c[nH]c4ccccc34)s2)cc1	0	0	95	0	0	0
CCNC(=O)C1=C(O)c2sccc2N(C)S1(=O)=O	0	0	0	0	36.6	0
CCOc1ccsc1C(=O)O	0	0	0	0	0	0
CCCCn1c(N)c(N(CC)C(=O)C(c2ccccc2)c2ccccc2)c(=O)[nH]c1=O	0	0	0	0	0	0
SMILES	p97 ATPase inh	PERK inh	14-3-3 Bad PPI	Biofilm kill mix	eIF4E-4G inh	Hck Nef HTS
CCCCN1C(=O)C2Cc3c([nH]c4ccccc34)CN2C1=S (stereo not drawn)	0	0	0	0	0	0
CCCNC(=O)Cn1cnc2sc(C(=O)N3CCN(CCC)CC3)c(C)c2c1=O	0	0	0	-	0	0
CN(C)CCCNS(=O)(=O)c1ccc(N2CCC(c3ccc(Cl)cc3)=N2)cc1	0	0	0	-	0	+
CCCCNC(C(=O)Nc1ccc(Cl)c([N+](=O)[O-])c1)c1ccccc1 (stereo not drawn)	0	0	0	0	0	0
COc1cccc(CN2CCN(C(=O)c3cccc4ccccc34)CC2)c1OC	0	0	-	-	-	0
COc1cccc2sc(Nc3nc(-c4cc5ccccc5oc4=O)cs3)nc12	0	0	94.4[fluorescence artefact?]	0	0	0
CCCCC(=O)NS(=O)(=O)c1ccc(N=NN(CC)CC)cc1	0	0	0	0	0	0
COc1cc(/C=C(\C#N)c2nc(-c3cc4ccccc4oc3=O)cs2)ccc1O	0	0	0	0	0	0
O=C(N/N=C\c1c(O)ccc2ccccc12)c1ccc(S(=O)(=O)N2CCCCC2)cc1	0	0	0	0	0	0
COc1cc(C)c(CNc2ccc(OC)c(OC)c2)cc1C	0	0	80	-	0	0
CCc1ccccc1NC(=O)C1C(c2ccccc2)C1(Cl)Cl (stereo not drawn)	0	0	0	-	0	0
O=C(Cn1c2ccccc2c(=O)c2ccccc21)N/N=C/c1ccc(N2CCCC2)c([N+](=O)[O-])c1	0	0	98[fluorescence artefact?]	0	0	0
CCOC(=O)c1c(NC(=O)C2CC(Cl)=CCC2C(=O)O)sc2c1CC(C)(C)OC2 (stereo not drawn)	0	0	0	0	0	0
O=C(Cn1cnc2ccccc21)NCc1ccccc1	0	0	0	-	0	0
CC1CCc2c(sc3ncn(Cc4ccc(C(=O)O)cc4)c(=O)c23)C1 (stereo not drawn)	15	0	0	0	0	0
O=C(CCN1C(=O)/C(=C/c2ccc3c(c2)OCO3)SC1=S)NNC(=O)c1cccnc1	0	0	71.4	0	0	0
O=C(CC1Nc2cccc3cccc(c23)NC1=O)Nc1ccccc1 (stereo not drawn)	0	0	0	0	0	0
COc1cc2cccc(OC)c(=O)c2c(OC)c1OC	0	0	0	0	0	0
CCc1cc(=O)n2c([nH]c3ccccc32)c1C#N	0	0	0	-	0	0
COc1ccc(CCNC(=O)c2cc3c(=O)n(C)c4ccccc4c3n2C)c(OC)c1	0	0	0	0	0	0
O=C(O)/C=C/C(=O)NCCCc1ccccc1	0	0	0	0	0	0
CC1(C)CC(=O)c2ccc(OCc3ccc([N+](=O)[O-])cc3)cc2O1	0	0	0	0	34	0
COc1ccc(-n2c(=O)c3ccccc3n(Cc3cccc(C)c3)c2=O)cc1OC	0	0	0	0	0	0
O=c1oc2c(CN3CCOCC3)c(O)ccc2c2ccccc12	0	0	0	-	0	0
CCN(CC)CCOc1cc2c(nn1)Oc1ccccc1N2C	0	0	83	-	0	0
SMILES	p97 ATPase inh	PERK inh	14-3-3 Bad PPI	Biofilm kill mix	eIF4E-4G inh	Hck Nef HTS
O=C(NN(C(=O)c1ccccc1)c1ccccc1)c1ccccc1	0	0	0	0	0	0
CCOC(=O)C(=O)N/N=C/c1ccc(F)cc1	0	0	0	0	0	0
O=c1cc(-c2ccc(O)cc2)oc2c(O)c(O)c(O)c(O)c12	0	0	0	0	0	0
COC(=O)c1ccc(=O)c2nc3/c(=C/O)c(O)cc(=O)c3[nH]c12	0	0	73	0	55	0
Cc1ccc2c(CC(=O)NC3CCCc4ccccc43)coc2c1 (stereo not drawn)	0	0	0	0	0	0
CCCc1cc(=O)[nH]c(SCC(=O)Nc2ncc(S(=O)(=O)c3ccc([N+](=O)[O-])cc3)s2)n1	0	0	0	0	0	0
CCNc1nc(NC(C)C)nc(Oc2ccc(OCCOc3ccccc3)nn2)n1	0	0	0	-	57.5	0
Cc1ccccc1CSc1nncn1N	0	0	0	-	46	0

Bioassay records: PubChem, several laboratories
